Results: ChEMBL document CHEMBL1123124, “New antihistaminic N-heterocyclic 4-piperidinamines. 2. Synthesis and antihistaminic activity of 1-[(4-fluorophenyl)methyl]-N-(4-piperidinyl)-1H-benzimidazol-2-a mines” (1985)

Assays:
Format in all cases: functional
Rattus norvegicus [1] = test: In vivo antihistaminic activity using compound 48/80 induced lethality test after 1 hr of subcutaneous administration in rat; conditions: sc
Outline: (§1)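 Protection was survival for 4 h after challenge. ED50 with confidence limits was calculated by Finney from five rats per dose and at least three doses of a geometric series (0.0025–40 mg/kg). Estimated ED50 used at least two rats per dose.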

Rattus norvegicus [2] = test: In vivo antihistaminic activity using compound 48/80 induced lethality test in rat after 2 hr of oral administration; outline: as §1
Cavia porcellus [3] = test: In vivo histamine induced lethality after 3 hours of iv administration in guinea pig
Cavia porcellus [4] = test: In vivo histamine induced lethality after 8 hours of iv administration in guinea pig
Rattus norvegicus [5] = test: Inhibition of mydriatic activity in rat after 2 hr of oral administration.
Cavia porcellus [6] = test: In vivo histamine induced lethality after 24 hours of iv administration in guinea pig
Rattus norvegicus [7] = test: Inhibition of serotonin skin reaction in rat after 2 hr of oral administration.
Outline: (§2)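 Test compound or solvent given orally to rats 2 h before four intradermal injections into clipped back: two of 50 μL histamine dihydrochloride (1 mg/mL in saline), two of 50 μL serotonin (2 μg/mL in saline). Then iv 0.5 mL of 0.5% trypan blue. Bluing of skin reactions scored 30 min later.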

Rattus norvegicus [8] = test: Inhibition of histamine skin reaction in rat after 2 hr of oral administration.; outline: as §2
Rattus norvegicus [9] = test: Inhibition of mydriatic activity in rat after 2 hr of intraperitoneal administration; conditions: ip
Rattus norvegicus [10] = test: Inhibition of histamine skin reaction in rat after 2 hr of subcutaneous administration.; conditions: sc
Rattus norvegicus [11] = test: Inhibition of serotonin skin reaction in rat after 2 hr of subcutaneous administration.; conditions: sc

Structure (SMILES) | ED50 (Rattus norvegicus [1]) [mg/kg] | ED50 (Rattus norvegicus [2]) [mg/kg] | further results
Fc1ccc(Cn2c(NC3CCN(CCc4ccc(OCc5ccccc5)cc4)CC3)nc3ccccc32)cc1 | 2.5 | – | –
OC(CN1CCC(Nc2nc3ccccc3n2Cc2ccc(F)cc2)CC1)c1ccccc1 (stereo unspecified) | 0.63 | > 2.5 | –
O=c1[nH]c2ccccc2n1CCCN1CCN(C(c2ccccc2)c2ccccc2)CC1 [OXATOMIDE] | – | – | ED50 (Cavia porcellus [3]): 0.2 mg/kg; ED50 (Cavia porcellus [4]): 1.25 mg/kg; ED50 (Rattus norvegicus [5]): > 160 mg/kg; ED50 (Cavia porcellus [6]): > 5 mg/kg; ED50 (Rattus norvegicus [7]): 32.6 mg/kg; ED50 (Rattus norvegicus [8]): 9.36 mg/kg
Fc1ccc(Cn2c(NC3CCN(CCc4cccc5ccccc45)CC3)nc3ccccc32)cc1 | 1.25 | 0.63 | –
O=C(OCCN1CCC(Nc2nc3ccccc3n2Cc2ccc(F)cc2)CC1)N1CCOCC1 | 0.31 | 2.5 | –
COc1cccc(OC)c1OCC(O)CN1CCC(Nc2nc3ccccc3n2Cc2ccc(F)cc2)CC1 (stereo unspecified) | 0.63 | 1.25 | –
COc1cccc(CCN2CCC(Nc3nc4ccccc4n3Cc3ccc(F)cc3)CC2)c1.Cl | 0.31 | 0.31 | –
Cc1ccc2nc(NC3CCN(CCc4ccccc4)CC3)n(Cc3ccc(F)cc3)c2c1 | > 2.5 | – | –
Oc1nc2ccccc2n1CCCN1CCC(Nc2nc3ccccc3n2Cc2ccc(F)cc2)CC1 | 0.31 | 1.25 | –
Fc1ccc(Cn2c(NC3CCN(CCCOc4ccccc4)CC3)nc3ccccc32)cc1 | 1.25 | 0.31 | –
CCCCNC(=O)Oc1ccc(CCN2CCC(Nc3nc4ccccc4n3Cc3ccc(F)cc3)CC2)cc1 | 2.5 | – | –
C=CCOc1ccc(CCN2CCC(Nc3nc4ccccc4n3Cc3ccc(F)cc3)CC2)cc1.Cl | 2.5 | – | –
Cl.O=C(COc1ccc(CCN2CCC(Nc3nc4ccccc4n3Cc3ccc(F)cc3)CC2)cc1)N1CCCCC1 | 1.25 | 1.25 | –
CCOc1ccc(CCN2CCC(Nc3nc4ccccc4n3Cc3ccc(F)cc3)CC2)cc1 | 1.25 | 0.16 | –
CC(CN1CCC(Nc2nc3ccccc3n2Cc2ccc(F)cc2)CC1)c1ccccc1 (stereo unspecified) | 0.63 | 2.5 | –
COc1ccc(OCC(O)CN2CCC(Nc3nc4ccccc4n3Cc3ccc(F)cc3)CC2)cc1 (stereo unspecified) | 1.25 | 2.5 | –
N#CCN1CCC(Nc2nc3ccccc3n2Cc2ccc(F)cc2)CC1 | 0.16 | 2.5 | –
Br.Br.Fc1ccc(Cn2c(NC3CCNCC3)nc3ccccc32)cc1 | 0.056 | 1.02 | –
Fc1ccc(Cn2c(NC3CCN(C/C=C/c4ccccc4)CC3)nc3ccccc32)cc1 | 1.25 | > 2.5 | –
COC(=O)COc1ccc(CCN2CCC(Nc3nc4ccccc4n3Cc3ccc(F)cc3)CC2)cc1 | 2.5 | – | –
COc1ccc(C(=O)OCCN2CCC(Nc3nc4ccccc4n3Cc3ccc(F)cc3)CC2)cc1.Cl | 0.31 | 0.63 | –
O=C(OCc1ccccc1)Oc1ccc(CCN2CCC(Nc3nc4ccccc4n3Cc3ccc(F)cc3)CC2)cc1 | 0.31 | 0.16 | –
Fc1ccc(Cn2c(NC3CCN(CCc4ccncc4)CC3)nc3ccccc32)cc1 | 0.31 | 1.25 | –
COc1ccc(OCCCN2CCC(Nc3nc4ccccc4n3Cc3ccc(F)cc3)CC2)cc1 | 0.31 | 0.31 | –

Structure (SMILES) | ED50 (Rattus norvegicus [1]) [mg/kg] | ED50 (Rattus norvegicus [2]) [mg/kg] | further results
Cl.N#CC1(c2ccccc2)CCC(N2CCC(Nc3nc4ccccc4n3Cc3ccc(F)cc3)CC2)CC1 (stereo unspecified) | > 2.5 | – | –
CCCCOc1ccccc1OCC(O)CN1CCC(Nc2nc3ccccc3n2Cc2ccc(F)cc2)CC1 (stereo unspecified) | 2.5 | – | –
CN1CCC(Nc2nc3ccccc3n2Cc2ccc(F)cc2)CC1 | 0.16 | 2.5 | ED50 (Rattus norvegicus [9]): > 40 mg/kg; ED50 (Rattus norvegicus [10]): 0.04 mg/kg; ED50 (Rattus norvegicus [11]): ≥ 0.63 mg/kg
NC(=O)COc1ccc(CCN2CCC(Nc3nc4ccccc4n3Cc3ccc(F)cc3)CC2)cc1 | 1.25 | 2.5 | –
Cl.NCCN1CCC(Nc2nc3ccccc3n2Cc2ccc(F)cc2)CC1 | 1.25 | > 2.5 | –
CC(Cc1ccccc1)N1CCC(Nc2nc3ccccc3n2Cc2ccc(F)cc2)CC1 (stereo unspecified) | 2.5 | – | –
Cc1cc(CCN2CCC(Nc3nc4ccccc4n3Cc3ccc(F)cc3)CC2)ccc1O.Cl | 0.08 | 0.16 | –
Fc1ccc(Cn2c(NC3CCN(CCc4ccccc4)CC3)nc3cc(Cl)ccc32)cc1 | > 2.5 | – | –
Cl.Oc1cccc(CCN2CCC(Nc3nc4ccccc4n3Cc3ccc(F)cc3)CC2)c1 | 0.16 | 0.31 | –
CNC(=O)Oc1ccc(CCN2CCC(Nc3nc4ccccc4n3Cc3ccc(F)cc3)CC2)cc1 | 1.25 | 2.5 | –
CC(=O)c1ccc(OCC(O)CN2CCC(Nc3nc4ccccc4n3Cc3ccc(F)cc3)CC2)cc1 (stereo unspecified) | 0.63 | 1.25 | –
COc1ccc(OC)c(CCN2CCC(Nc3nc4ccccc4n3Cc3ccc(F)cc3)CC2)c1 | 0.63 | 0.63 | –
OC(COc1ccccc1)CN1CCC(Nc2nc3ccccc3n2Cc2ccc(F)cc2)CC1 (stereo unspecified) | 0.63 | 1.25 | –
Nc1ccc(CCN2CCC(Nc3nc4ccccc4n3Cc3ccc(F)cc3)CC2)cc1 | 0.31 | 0.63 | –
CCOC(=O)COc1ccc(CCN2CCC(Nc3nc4ccccc4n3Cc3ccc(F)cc3)CC2)cc1 | 0.16 | > 2.5 | –
Fc1ccc(Cn2c(NC3CCN(CCN(Cc4ccccc4)Cc4ccccc4)CC3)nc3ccccc32)cc1 | > 2.5 | – | –
Cl.N#CCOc1ccc(CCN2CCC(Nc3nc4ccccc4n3Cc3ccc(F)cc3)CC2)cc1 | 0.63 | 0.08 | –
CS(=O)(=O)c1ccc(CCN2CCC(Nc3nc4ccccc4n3Cc3ccc(F)cc3)CC2)cc1 | 1.25 | > 2.5 | –
Cl.Fc1ccc(CCN2CCC(Nc3nc4ccccc4n3Cc3ccc(F)cc3)CC2)cc1 | 0.31 | > 2.5 | –
Fc1ccc(Cn2c(NC3CCN(CCc4ccccn4)CC3)nc3ccccc32)cc1 | 0.16 | 0.63 | –
CN(C)CCN1CCC(Nc2nc3ccccc3n2Cc2ccc(F)cc2)CC1 | 0.63 | – | –
Fc1ccc(Cn2c(NC3CCN(CCC=C4c5ccccc5CCc5ccccc54)CC3)nc3ccccc32)cc1 | > 2.5 | – | –
O=C(Cc1ccccc1)Oc1ccc(CCN2CCC(Nc3nc4ccccc4n3Cc3ccc(F)cc3)CC2)cc1 | 0.31 | 0.08 | –
COC(=O)Oc1ccc(CCN2CCC(Nc3nc4ccccc4n3Cc3ccc(F)cc3)CC2)cc1 | 0.16 | 0.16 | –

Structure (SMILES) | ED50 (Rattus norvegicus [1]) [mg/kg] | ED50 (Rattus norvegicus [2]) [mg/kg] | further results
O=C(NCCN1CCC(Nc2nc3ccccc3n2Cc2ccc(F)cc2)CC1)c1ccc(F)cc1 | 0.31 | 2.5 | –
Fc1ccc(Cn2c(NC3CCN(C4CCCCC4)CC3)nc3ccccc32)cc1 | 0.31 | > 2.5 | –
COc1ccc(C(=O)N(CCN2CCC(Nc3nc4ccccc4n3Cc3ccc(F)cc3)CC2)C(=O)c2ccc(OC)cc2)cc1.Cl | > 2.5 | – | –
CC(c1ccccc1)N1CCC(Nc2nc3ccccc3n2Cc2ccc(F)cc2)CC1 (stereo unspecified) | 0.31 | 2.5 | –
CSc1ccc(CCN2CCC(Nc3nc4ccccc4n3Cc3ccc(F)cc3)CC2)cc1 | 0.63 | 1.25 | –
Cl.Fc1ccc(Cn2c(NC3CCN(CCN4CCOCC4)CC3)nc3ccccc32)cc1 | 0.31 | 2.5 | –
COc1ccccc1OCC(O)CN1CCC(Nc2nc3ccccc3n2Cc2ccc(F)cc2)CC1 (stereo unspecified) | 1.25 | 0.63 | –
CCn1nnn(CCN2CCC(Nc3nc4ccccc4n3Cc3ccc(F)cc3)CC2)c1=O | 0.16 | > 2.5 | –
COc1ccc(CCN2CCC(Nc3nc4ccccc4n3Cc3ccc(F)cc3)CC2)c(OC)c1.Cl | 0.31 | 0.31 | –
CNC(=O)NCCN1CCC(Nc2nc3ccccc3n2Cc2ccc(F)cc2)CC1 | 0.02 | > 2.5 | –
Fc1ccc(Cn2c(NC3CCN(CCCCOc4ccccc4)CC3)nc3ccccc32)cc1 | 0.63 | 0.63 | –
COc1ccc(C(=O)Oc2ccc(CCN3CCC(Nc4nc5ccccc5n4Cc4ccc(F)cc4)CC3)cc2)cc1 | 0.63 | 0.16 | –
COc1ccc(SCCCN2CCC(Nc3nc4ccccc4n3Cc3ccc(F)cc3)CC2)cc1 | 2.5 | – | –
Cc1cc(CCN2CCC(Nc3nc4ccccc4n3Cc3ccc(F)cc3)CC2)ccc1OCc1ccccc1 | > 2.5 | – | –
Fc1ccc(Cn2c(NC3CCN(CCNCc4ccccc4)CC3)nc3ccccc32)cc1 | 1.25 | > 2.5 | –
COc1ccc(S(=O)(=O)CCCN2CCC(Nc3nc4ccccc4n3Cc3ccc(F)cc3)CC2)cc1 | 0.31 | 2.5 | –
Fc1ccc(Cn2c(NC3CCN(CCCNc4ccccc4)CC3)nc3ccccc32)cc1 | 0.63 | 2.5 | –
COc1ccc(CCN2CCC(Nc3nc4ccccc4n3Cc3ccc(F)cc3)CC2)cc1OC | 1.25 | 0.16 | –
CCNC(=O)COc1ccc(CCN2CCC(Nc3nc4ccccc4n3Cc3ccc(F)cc3)CC2)cc1 | 1.25 | 2.5 | –
Cl.Cn1nnn(CCN2CCC(Nc3nc4ccccc4n3Cc3ccc(F)cc3)CC2)c1=O | 0.31 | > 2.5 | –
COc1ccccc1CCN1CCC(Nc2nc3ccccc3n2Cc2ccc(F)cc2)CC1 | 1.25 | 0.63 | –
Fc1ccc(Cn2c(NC3CCN(CCc4cccs4)CC3)nc3ccccc32)cc1 | 0.16 | 0.63 | –
COc1cc(CCN2CCC(Nc3nc4ccccc4n3Cc3ccc(F)cc3)CC2)cc(OC)c1OC.Cl | 1.25 | 0.63 | –
Cl.Fc1ccc(Cn2c(NC3CCN(CCc4ccccc4)CC3)nc3ccccc32)cc1 | 0.31 | 0.63 | –
